Test results published in ChEMBL document CHEMBL1137291, “p38 MAP kinase inhibitors. Part 5: discovery of an orally bio-available and highly efficacious compound based on the 7-amino-naphthyridone scaffold” (Bioorg Med Chem Lett, 2006).
One block for each compound: values may come before it.

Experiments:
[1] = Bioavailability in Sprague-Dawley rat at 1 mg/kg, po; type: ADME, organism-based; details: in vivo
How it was run: (§1)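 Sprague-Dawley rats (male where specified) were dosed orally at 1 mpk, in one case as a 0.5% methylcellulose suspension. Plasma exposure was followed to give oral bioavailability, AUC, C_max and half-life.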

[2] = Cmax in Sprague-Dawley rat at 1 mg/kg, po; type: ADME, organism-based; design: dose 1 mg/kg, route oral; details: in vivo; how it was run: as §1
THP-1 = test: Inhibition of TNFalpha release from LPS-stimulated human monocyte THP1 cells; type: functional, cell-based
Rattus norvegicus [3] = test: Inhibition of TNFalpha production in rat LPS challenge model at 3 mg/kg, po after 24 hrs; type: functional
[4] = Half life in Sprague-Dawley rat at 1 mg/kg, po; type: ADME, organism-based; design: dose 1 mg/kg, route oral; details: in vivo; how it was run: as §1
Blood = test: Inhibition of LPS-stimulated TNFalpha release in human whole blood; type: functional, tissue-based
Rattus norvegicus [5] = test: Reduction of TNFalpha production in rat LPS challenge model at 10 mg/kg, po after 3 hrs; type: functional; design: scale not given: the % may be the effect or the level left
[6] = Oral bioavailability in Sprague-Dawley rat; type: ADME, organism-based; details: in vivo; how it was run: as §1
[7] = Half life in Sprague-Dawley rat at 1 mg/kg; type: ADME, organism-based; design: dose 1 mg/kg; details: in vivo; how it was run: as §1
[8] = Clearance in Sprague-Dawley rat at 1 mg/kg; type: ADME, organism-based; design: dose 1 mg/kg; details: in vivo
[9] = Cmax in Sprague-Dawley rat at 1 mg/kg; type: ADME, organism-based; design: dose 1 mg/kg; details: in vivo; how it was run: as §1
[10] = Volume of distribution in Sprague-Dawley rat at 1 mg/kg; type: ADME, organism-based; design: dose 1 mg/kg; details: in vivo, read-out: Vdss
[11] = Oral bioavailability in rhesus macaque; type: ADME, organism-based, Macaca mulatta; details: rhesus monkey, in vivo
[12] = Half life in rhesus macaque; type: ADME, organism-based, Macaca mulatta; details: rhesus monkey, in vivo
[13] = Clearance in rhesus macaque; type: ADME, organism-based, Macaca mulatta; details: rhesus monkey, in vivo
[14] = Volume of distribution in rhesus macaque; type: ADME, organism-based, Macaca mulatta; details: rhesus monkey, in vivo; read-out: Vdss
Mus musculus = test: Inhibition of TNFalpha production in BALB/c mouse at 0.3 mg/kg up to 24hrs; type: functional
How it was run: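 Female Balb/c mice aged 12–16 weeks were given compound orally in 0.5% methylcellulose 22.5 h before LPS challenge. They were sacrificed 1.5 h after challenge, and plasma TNF-a was measured by ELISA.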

Rattus norvegicus [15] = test: Inhibition of TNF-alpha production in rat LPS challenge model at 1 mg/kg, po after 24 hrs; type: functional
Rattus norvegicus [16] = test: Inhibition of paw swelling in AIA Lewis rat at 0.1 mg/kg, po after 21 days; type: functional; details: 504 h
How it was run: (§2)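 Seven-week-old female Lewis rats had adjuvant injected into the left hind paw on day 0. Disease developed over 12 days, then rats were dosed orally at 0.1, 0.3, 1 or 3 mpk once daily for ten days. On days 0, 12 and 21 they were weighed, paw volumes measured and radiographs taken. Swelling of the secondary paw was scored.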

Rattus norvegicus [17] = test: Inhibition of paw swelling in AIA Lewis rat at 0.3 mg/kg, po after 21 days; type: functional; details: 504 h; how it was run: as §2
Rattus norvegicus [18] = test: Inhibition of paw swelling in AIA Lewis rat at 1 mg/kg, po after 21 days; type: functional; details: 504 h; how it was run: as §2
Rattus norvegicus [19] = test: Inhibition of paw swelling in AIA Lewis rat at 3 mg/kg, po after 21 days; type: functional; details: 504 h; how it was run: as §2
Rattus norvegicus [20] = species: Rattus norvegicus; test: Inhibition of paw swelling in AIA Lewis rat after 21 days; type: functional; details: 504 h; how it was run: as §2
Rattus norvegicus [21] = test: Inhibition of TNFalpha production in rat LPS challenge model at 0.1 mg/kg, po after 24 hrs; type: functional
Rattus norvegicus [22] = test: Inhibition of TNF-alpha production in rat LPS challenge model at 0.3 mg/kg, po after 24 hrs; type: functional
Rattus norvegicus [23] = test: Inhibition of TNFalpha production in rat LPS challenge model at 3 mg/kg, po after 6 hrs; type: functional
Rattus norvegicus [24] = test: Inhibition of TNFalpha production in rat LPS challenge model at 3 mg/kg, po after 16 hrs; type: functional
[25] = Half life in rat; type: ADME, organism-based; details: in vivo; how it was run: as §1
[26] = Oral bioavailability in rat; type: ADME, organism-based; details: in vivo; how it was run: as §1
[27] = Cmax in rat; type: ADME, organism-based; details: in vivo; how it was run: as §1

SMILES: O=c1ccc2c(-c3ccc(F)cc3F)[n+]([O-])ccc2n1-c1c(Cl)cccc1Cl
bioavailability [1]: 98%
Cmax [2]: 3.5 µM
IC50 (THP-1): 200 nM
inhibition in vivo at 3 mg/kg (Rattus norvegicus [3]): 80%
half-life [4]: 9.9 h

SMILES: O=c1ccc2c(-c3ccc(F)cc3F)nccc2n1-c1ccccc1Cl
IC50 (THP-1): 40.5 nM
IC50 (Blood): 86.1 nM

SMILES: CNc1cc2c(ccc(=O)n2-c2c(F)cccc2F)c(-c2ccc(F)cc2F)n1
IC50 (THP-1): 7.3 nM
IC50 (Blood): 73 nM

Compounds with a lower IC50 (THP-1), results first:

IC50 (THP-1): 7 nM
IC50 (Blood): 145 nM
SMILES: O=c1ccc2c(-c3ccc(F)cc3F)nccc2n1-c1c(F)cccc1F

half-life [25]: 2 h
IC50 (THP-1): 6.6 nM
IC50 (Blood): 101 nM
bioavailability [26]: 57%
Cmax [27]: 1 µM
SMILES: O=c1ccc2c(-c3ccc(F)cc3F)nccc2n1-c1c(Cl)cccc1Cl
inhibition in vivo at 3 mg/kg (Rattus norvegicus [23]): 61%
inhibition in vivo at 3 mg/kg (Rattus norvegicus [24]): 37%
inhibition in vivo at 3 mg/kg (Rattus norvegicus [3]): 27%

IC50 (THP-1): 4.5 nM
IC50 (Blood): 121 nM
SMILES: O=c1ccc2c(-c3ccc(F)cc3F)nc(O)cc2n1-c1c(F)cccc1F
Activity (Rattus norvegicus [5]): 70%

IC50 (THP-1): 0.69 nM
IC50 (Blood): 34 nM
bioavailability [6]: 68%
half-life [7]: 6.5 h
clearance [8]: 1.6 mL/min/kg
Cmax [9]: 3.5 µM
Vd [10]: 0.9 L/kg
bioavailability [11]: 22%
half-life [12]: 11.6 h
clearance [13]: 1.3 mL/min/kg
Vd [14]: 0.9 L/kg
SMILES: Nc1cc2c(ccc(=O)n2-c2c(F)cccc2F)c(-c2ccc(F)cc2F)n1
inhibition in vivo at 0.3 mg/kg (Mus musculus): > 90%
inhibition in vivo at 1 mg/kg (Rattus norvegicus [15]): 79%
inhibition in vivo at 1 mg/kg (Rattus norvegicus [15]; read-out: Inhibition): 79%
inhibition in vivo at 0.1 mg/kg (Rattus norvegicus [16]): 38%
inhibition in vivo at 0.3 mg/kg (Rattus norvegicus [17]): 54%
inhibition in vivo at 1 mg/kg (Rattus norvegicus [18]): 65%
inhibition in vivo at 3 mg/kg (Rattus norvegicus [19]): 80%
ED50 (Rattus norvegicus [20]): 0.22 mg/kg
inhibition in vivo at 0.1 mg/kg (Rattus norvegicus [21]): 53%
inhibition in vivo at 0.3 mg/kg (Rattus norvegicus [22]): 75%
inhibition in vivo at 3 mg/kg (Rattus norvegicus [23]): 97%
inhibition in vivo at 3 mg/kg (Rattus norvegicus [24]): 95%
inhibition in vivo at 3 mg/kg (Rattus norvegicus [3]): 92%
